Active and inactive are the calls of the source. The calls are words filed in the database; no cut-off is given here. Positions of bridges follow the written chain, without caps; N, C: chain ends. Non-standard residues stand in square brackets, D forms with d. Residues, ends and D or L forms follow the SMILES beside them. ξ: configuration not given here. S5 = C=CCCC[C@](C)(N)C(=O)O; Orn = NCCC[C@H](N)C(=O)O; ξK = NCCCCC(N)C(=O)O; ξA = CC(N)C(=O)O
Columns and labels:
[1] = target: T1, Proprotein convertase subtilisin/kexin type 9 (Homo sapiens, UniProt Q8NBP7); experiment: Binding affinity to human PCSK9 by surface plasmon resonance
Summary of the method: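 Recombinant human His-tagged PCSK9 (Gln31–Gln692, HEK293-expressed) at 14 µg/mL amine-coupled onto Ni-NTA chip, ~1000–4000 RU. Buffer 25 mM Tris-HCl, 5 mM CaCl2, 100 mM NaCl, 0.01% P20, pH 7.5, 5% DMSO in running buffer. 25°C. Double-referenced sensorgrams; KD from steady-state equilibrium responses fit to a 4-parameter model, or kinetics fit 1:1.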

HepG2 = experiment: Cytotoxicity against human HepG2 cells assessed as reduction in cell viability at 0.4 to 10 uM for 48 hrs by SRB assay; type: toxicity, cell-based; settings: hepg2, 48 h, dose 0.4-10 µM
Summary of the method: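 HepG2 cells seeded 2000/well 24 h before treatment. Compounds at 0.4, 1.1, 3.3 and 10 µM in DMEM, 48 h at 37°C. SRB staining 30 min at 37°C, dye dissolved in 10 mM Tris base, absorbance at 560 nm. Triplicate wells averaged and normalized to untreated cells.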

[2] = Reversal of LDL uptake in human HepG2 cells at 10 uM for 2 hrs preincubation with PCSK9 followed by LDL addition and measured after 4 hrs by fluorimetry method relative to control; type: functional; settings: time 6 hrs
Summary of the method: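 HepG2 cells seeded 40000/well, serum-starved 24 h in DMEM with 5% LPDS. Human His-PCSK9 (20–50 nM) preincubated 30–60 min at room temperature ± compounds (10 µM to 0.0001 µM, 0.1% DMSO). Cells then exposed 2 h at 37°C. LDL-BODIPY added to 10 µg/mL final for 4 h. Fluorescence read at ex 480/em 520 nm. Expressed as % maximal LDL-BODIPY incorporation; EC50 by non-linear fit.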

[3] = Effect on mast cell degranulation in human LAD2 cells assessed as CCL3 release measured after 2 hrs by Luminex bead based assay; type: functional
Summary of the method: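 LAD2 human mast cells in StemPro 34 medium, 0.2×10^6 cells/well. Supernatant CCL3 quantified by Luminex magnetic bead kit.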

[4] = target: T1, Proprotein convertase subtilisin/kexin type 9; experiment: Binding affinity to human PCSK9

T1 sequence (Q8NBP7 31-152 limits assumed): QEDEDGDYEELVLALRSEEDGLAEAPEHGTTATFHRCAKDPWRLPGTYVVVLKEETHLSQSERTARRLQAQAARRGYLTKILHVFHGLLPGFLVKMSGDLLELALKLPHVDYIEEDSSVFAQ
T1 sequence (Q8NBP7 153-692 limits assumed): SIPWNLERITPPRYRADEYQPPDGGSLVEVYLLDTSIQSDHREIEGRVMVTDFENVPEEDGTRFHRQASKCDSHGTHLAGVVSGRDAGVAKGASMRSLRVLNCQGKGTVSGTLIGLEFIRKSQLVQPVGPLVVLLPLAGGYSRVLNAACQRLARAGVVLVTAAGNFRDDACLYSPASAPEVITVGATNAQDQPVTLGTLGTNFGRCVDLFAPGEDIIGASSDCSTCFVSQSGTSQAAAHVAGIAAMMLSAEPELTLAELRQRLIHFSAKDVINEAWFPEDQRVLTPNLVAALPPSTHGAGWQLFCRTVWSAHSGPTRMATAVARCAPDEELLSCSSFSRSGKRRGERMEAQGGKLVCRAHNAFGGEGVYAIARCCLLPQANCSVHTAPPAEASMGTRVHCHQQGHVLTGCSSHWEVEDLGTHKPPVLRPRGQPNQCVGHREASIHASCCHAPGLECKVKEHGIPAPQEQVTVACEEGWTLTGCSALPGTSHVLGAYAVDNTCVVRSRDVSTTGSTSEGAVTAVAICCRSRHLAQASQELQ

Compound | Kd [1] [nM] | Activity (HepG2) | also measured
CC(=O)N[C@@H](Cc1cnc[nH]1)C(=O)N[C@H](C(=O)N[C@@H](Cc1ccccc1)C(=O)N[C@@H](CC(N)=O)C(=O)N[C@@H](CO)C(=O)N[C@@H](Cc1c[nH]c2ccccc12)C(=O)N[C@@H](CCC(=O)O)C(=O)N[C@@H](CCC(=O)O)C(=O)N[C@@H](Cc1ccc(O)cc1)C(=O)N[C@@H](CC(C)C)C(=O)N[C@@H](CC(=O)O)C(=O)N[C@@H](Cc1c[nH]c2ccccc12)C(=O)N[C@H](C(=O)NC(CCCCN)C(=O)NC(CCCCN)C(=O)NC(CCCCN)C(N)=O)C(C)C)C(C)C (some centres not stated) (Ac-HVFNSWEEYLDWV[ξK][ξK][ξK]-NH2) | 1100 | Non-Toxic | –
CC(=O)N[C@@H](Cc1cnc[nH]1)C(=O)N[C@H](C(=O)N[C@@H](Cc1ccccc1)C(=O)N[C@@H](CC(N)=O)C(=O)N[C@@H](CO)C(=O)N[C@@H](Cc1c[nH]c2ccccc12)C(=O)N[C@H]1CCCCNC(=O)C[C@@H](C(=O)N[C@@H](Cc2c[nH]c3ccccc23)C(=O)N[C@H](C(N)=O)C(C)C)NC(=O)[C@H](CC(C)C)NC(=O)[C@H](Cc2ccc(O)cc2)NC(=O)[C@H](CCC(=O)O)NC1=O)C(C)C (Ac-HVFNSWKEYLDWV-NH2; lactam 7-11) | 5300 | Non-Toxic | –
CC(=O)N[C@@H](Cc1cnc[nH]1)C(=O)N[C@H](C(=O)N[C@@H](Cc1ccccc1)C(=O)N[C@@H](CCCN)C(=O)N[C@@H](CO)C(=O)N[C@@H](Cc1c[nH]c2ccccc12)C(=O)N[C@@H](CCC(=O)O)C(=O)N[C@@H](CCC(=O)O)C(=O)N[C@@H](Cc1ccc(O)cc1)C(=O)N[C@@H](CC(C)C)C(=O)N[C@@H](CC(=O)O)C(=O)N[C@@H](Cc1c[nH]c2ccccc12)C(=O)N[C@H](C(N)=O)C(C)C)C(C)C (Ac-HVF[Orn]SWEEYLDWV-NH2) | 1100 | Non-Toxic | –
CC(=O)N[C@H](C(=O)N[C@H](C(=O)N[C@@H](Cc1ccccc1)C(=O)N[C@H](C(=O)N[C@@H](CO)C(=O)N[C@@H](Cc1c[nH]c2ccccc12)C(=O)N[C@H]1CCCCNC(=O)C[C@@H](C(=O)N[C@@H](Cc2c[nH]c3ccccc23)C(=O)N[C@H](C(N)=O)C(C)C)NC(=O)[C@H](CC(C)C)NC(=O)[C@H](Cc2ccc(O)cc2)NC(=O)[C@H](CCC(=O)O)NC1=O)[C@@H](C)O)C(C)C)[C@@H](C)O (Ac-TVFTSWKEYLDWV-NH2; lactam 7-11) | 3900 | Non-Toxic | Activity [2]: 52%; EC50 ([3]; Homo sapiens, LAD2, 2 h): > 5000 nM; Emax ([3]; time 2 hrs): 716.6 pg/mL
CC(=O)N[C@H](C(=O)N[C@H](C(=O)N[C@@H](Cc1ccccc1)C(=O)N[C@H](C(=O)N[C@@H](CO)C(=O)N[C@@H](Cc1c[nH]c2ccccc12)C(=O)N[C@H]1CCCCNC(=O)C[C@@H](C(=O)N[C@@H](Cc2c[nH]c3ccccc23)C(=O)N[C@H](C(=O)N[C@@H](CCCCN)C(=O)N[C@@H](CCCCN)C(=O)N[C@@H](CCCCN)C(N)=O)C(C)C)NC(=O)[C@H](CC(C)C)NC(=O)[C@H](Cc2ccc(O)cc2)NC(=O)[C@H](CCC(=O)O)NC1=O)[C@@H](C)O)C(C)C)[C@@H](C)O (Ac-TVFTSWKEYLDWVKKK-NH2; lactam 7-11) | 1000 | Non-Toxic | –
CC(=O)N[C@H](C(=O)N[C@H](C(=O)N[C@@H](Cc1ccccc1)C(=O)N[C@H](C(=O)N[C@@H](CO)C(=O)N[C@@H](Cc1c[nH]c2ccccc12)C(=O)N[C@@]1(C)CCC/C=C\CCC[C@@](C)(C(=O)N[C@@H](Cc2c[nH]c3ccccc23)C(=O)N[C@H](C(N)=O)C(C)C)NC(=O)[C@H](CC(C)C)NC(=O)[C@H](Cc2ccc(O)cc2)NC(=O)[C@H](CCC(=O)O)NC1=O)[C@@H](C)O)C(C)C)[C@@H](C)O (Ac-TVFTSW[S5]EYL[S5]WV-NH2; staple (Z) 7-11) | 6500 | Non-Toxic | Activity [2]: 42.7%
Ac-HVCNSWEEYLDWV-NH2 | – | Non-Toxic | Activity [1]: inactive
Ac-HVFKSWEEYLDWV-NH2 | 1200 | Non-Toxic | –
Ac-HVFNSWEEYLDWV-NH2 | 3900 | Non-Toxic | Activity [2]: 62.4%
Ac-HVFRSWEEYLDWV-NH2 | 865 | Non-Toxic | –
Ac-TVATSWEEYLDWV-NH2 | – | – | Activity [1]: inactive
Ac-TVFTSWAEYLDWV-NH2 | 7000 | Non-Toxic | –
Ac-TVFTSWEEALDWV-NH2 | – | Non-Toxic | –
Ac-TVFTSWEEYLAWV-NH2 | 8600 | – | –
Ac-TVFTSWEEYLDWVKKK-NH2 | 1600 | Non-Toxic | Activity [2]: 72.3%; Kd [4]: 1600 nM

Now from value to compound, other results behind:

Kd [1] [nM] | Compound | Activity (HepG2) | also measured
133 | CC(=O)N[C@H](C(=O)N[C@H](C(=O)N[C@@H](Cc1ccccc1)C(=O)N[C@H](C(=O)N[C@@H](CO)C(=O)N[C@@H](Cc1c[nH]c2ccccc12)C(=O)N[C@H]1CCCCNC(=O)C[C@@H](C(=O)N[C@@H](Cc2c[nH]c3ccccc23)C(=O)N[C@H](C(=O)N[C@@H](CCCCN)C(=O)N[C@@H](CCCCN)C(=O)N[C@@H](C)C(=O)N[C@@H](CCCCN)C(=O)N[C@@H](CCCCN)C(=O)N[C@H](CCCCN)C(N)=O)C(C)C)NC(=O)[C@H](CC(C)C)NC(=O)[C@H](Cc2ccc(O)cc2)NC(=O)[C@H](CCC(=O)O)NC1=O)[C@@H](C)O)C(C)C)[C@@H](C)O | – | –
19 | CC(=O)N[C@@H](Cc1cnc[nH]1)C(=O)N[C@H](C(=O)N[C@@H](Cc1ccccc1)C(=O)N[C@@H](CC(N)=O)C(=O)N[C@@H](CO)C(=O)N[C@@H](Cc1c[nH]c2ccccc12)C(=O)N[C@H]1CCCCNC(=O)C[C@@H](C(=O)N[C@@H](Cc2c[nH]c3ccccc23)C(=O)N[C@H](C(=O)N[C@@H](CCCCN)C(=O)N[C@@H](CCCCN)C(=O)N[C@@H](CCCCN)C(=O)N[C@@H](CCCCN)C(=O)N[C@@H](CCCCN)C(=O)N[C@@H](CCCCN)C(N)=O)C(C)C)NC(=O)[C@H](CC(C)C)NC(=O)[C@H](Cc2ccc(O)cc2)NC(=O)[C@H](CCC(=O)O)NC1=O)C(C)C (Ac-HVFNSWKEYLDWVKKKKKK-NH2; lactam 7-11) | Non-Toxic | –
757 | CC(=O)N[C@@H](Cc1cnc[nH]1)C(=O)N[C@H](C(=O)N[C@@H](Cc1ccccc1)C(=O)N[C@@H](CC(N)=O)C(=O)N[C@@H](CO)C(=O)N[C@@H](Cc1c[nH]c2ccccc12)C(=O)N[C@H]1CCCCNC(=O)C[C@@H](C(=O)N[C@@H](Cc2c[nH]c3ccccc23)C(=O)N[C@H](C(=O)NC(CCCCN)C(=O)NC(CCCCN)C(=O)NC(CCCCN)C(N)=O)C(C)C)NC(=O)[C@H](CC(C)C)NC(=O)[C@H](Cc2ccc(O)cc2)NC(=O)[C@H](CCC(=O)O)NC1=O)C(C)C (some centres not stated) (Ac-HVFNSWKEYLDWV[ξK][ξK][ξK]-NH2; lactam 7-11) | Non-Toxic | –
7 | CC(=O)N[C@@H](Cc1cnc[nH]1)C(=O)N[C@H](C(=O)N[C@@H](Cc1ccccc1)C(=O)N[C@@H](CCCNC(=N)N)C(=O)N[C@@H](CO)C(=O)N[C@@H](Cc1c[nH]c2ccccc12)C(=O)N[C@@]1(C)CCC/C=C\CCC[C@@](C)(C(=O)N[C@@H](Cc2c[nH]c3ccccc23)C(=O)N[C@H](C(=O)N[C@@H](CCCCN)C(=O)N[C@@H](CCCCN)C(=O)N[C@@H](CCCCN)C(=O)N[C@@H](CCCCN)C(=O)N[C@@H](CCCCN)C(=O)N[C@@H](CCCCN)C(N)=O)C(C)C)NC(=O)[C@H](CC(C)C)NC(=O)[C@H](Cc2ccc(O)cc2)NC(=O)[C@H](CCC(=O)O)NC1=O)C(C)C (Ac-HVFRSW[S5]EYL[S5]WVKKKKKK-NH2; staple (Z) 7-11) | Non-Toxic | –
72.5 | CC(=O)N[C@H](C(=O)N[C@H](C(=O)N[C@@H](Cc1ccccc1)C(=O)N[C@H](C(=O)N[C@@H](CO)C(=O)N[C@@H](Cc1c[nH]c2ccccc12)C(=O)N[C@@H](CCC(=O)O)C(=O)N[C@@H](CCC(=O)O)C(=O)N[C@@H](Cc1ccc(O)cc1)C(=O)N[C@@H](CC(C)C)C(=O)NC(C)C(=O)N[C@@H](Cc1c[nH]c2ccccc12)C(=O)N[C@H](C(=O)N[C@@H](CCCCN)C(=O)N[C@@H](CCCCN)C(=O)N[C@@H](CCCCN)C(=O)N[C@@H](CCCCN)C(=O)N[C@@H](CCCCN)C(=O)N[C@@H](CCCCN)C(N)=O)C(C)C)[C@@H](C)O)C(C)C)[C@@H](C)O (some centres not stated) (Ac-TVFTSWEEYL[ξA]WVKKKKKK-NH2) | – | –
25 | CC(=O)N[C@H](C(=O)N[C@H](C(=O)N[C@@H](Cc1ccccc1)C(=O)N[C@H](C(=O)N[C@@H](CO)C(=O)N[C@@H](Cc1c[nH]c2ccccc12)C(=O)N[C@H]1CCCCNC(=O)C[C@@H](C(=O)N[C@@H](Cc2c[nH]c3ccccc23)C(=O)N[C@H](C(=O)N[C@@H](CCCCN)C(=O)N[C@@H](CCCCN)C(=O)N[C@@H](CCCCN)C(=O)N[C@@H](CCCCN)C(=O)N[C@@H](CCCCN)C(=O)N[C@@H](CCCCN)C(N)=O)C(C)C)NC(=O)[C@H](CC(C)C)NC(=O)[C@H](Cc2ccc(O)cc2)NC(=O)[C@H](CCC(=O)O)NC1=O)[C@@H](C)O)C(C)C)[C@@H](C)O (Ac-TVFTSWKEYLDWVKKKKKK-NH2; lactam 7-11) | Non-Toxic | –
424 | Ac-TVFTSWEEYLDWVKKKKKK-NH2 | Non-Toxic | Kd [4]: 424 nM

— ChEMBL document CHEMBL5038602, “Potent Lys Patch-Containing Stapled Peptides Targeting PCSK9” (J Med Chem, 2021)
